According to ChEMBL document CHEMBL5325455, “Daphnanes diterpenes from the latex of Hura crepitans L. and their PKCζ-dependent anti-proliferative activity on colorectal cancer cells” (Bioorg Med Chem, 2023):
Active and inactive are the calls of the source. The calls are words filed in the database; no cut-off is given here.

How the values were obtained:
Caco-2 [1] = test: Cytotoxicity against human Caco-2 cells assessed as cell death; assay type: functional, cell-based
SARS-CoV-2 = test: Antiviral activity against SARS-CoV-2 assessed as reduction in progeny production measured 24 hrs post infection by PFU assay; assay type: functional, organism-based; settings: Severe acute respiratory syndrome coronavirus 2, 24 h
Caco-2 [2] = test: Cytostatic activity against human Caco-2 cells assessed as inhibition of cell growth at 1 ug/ml incubated for 48 hrs by MTS assay relative to control; assay type: functional
Method in brief: (§1)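 Caco-2 cells were seeded at 40 000/well 48 h before dosing. Compound was diluted from a 10 mg/mL DMSO stock into medium (0.125, 0.5 or 1 µg/mL final; DMSO ≤0.01%) and added in triplicate for 48 h. Viability was read by MTS absorbance at 490 nm and expressed relative to the DMSO control.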

Zika virus = test: Antiviral activity against ZIKV expressing GFP reporter gene measured 24 hrs post infection; assay type: functional, organism-based
Method in brief: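 Cells in 96-well plates were exposed to serial concentrations starting at 50 µg/mL and infected with GFP-reporter Zika virus at MOI 1. At 24 h post-infection, cells were fixed in 3.7% PFA and GFP-positive cells were counted by flow cytometry.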

Caco-2 [3] = test: Cytostatic activity against human Caco-2 cells assessed as inhibition of cell growth at 1 ug/ml incubated for 48 hrs by MTS assay; assay type: functional, cell-based; settings: dose 1.0 µg/ml; method in brief: as §1
Caco-2 [4] = test: Upregulation of PKCdelta protein expression in human Caco-2 cells at 1 ug/ml incubated for 48 hrs by Western blot analysis; assay type: functional, cell-based; settings: dose 1.0 µg/ml
Method in brief: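 Caco-2 cells, 0.25 × 10^6 per well, seeded 48 h before treatment; DMSO vehicle control. Optional 15 min pretreatment with 0.2 µM Gö6976. Cells lysed on ice after 48 h in pH 7.4 Tris/NaCl/Triton/EDTA buffer with protease and phosphatase inhibitors. 30 µg protein run on 4–15% SDS-PAGE, blotted to nitrocellulose, ECL detection. pSer664 and total PKCδ probed, ratio quantified, actin as loading control; one experiment.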

[5] = tested on: Colorectal epithelial cell; test: Cytostatic activity against human Colorectal epithelial cells isolated from patient with well-differentiated colonic adenocarcinoma and undergone nine courses of chemotherapy cultured as organoids at 1 ug/ml incubated for 48 hrs by CellTiter-Glo luminescence assay; assay type: functional, cell-based; settings: dose 1.0 µg/ml
Method in brief: (§2)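 Primary colonic epithelial cells (3 control and 2 CRC patients) were expanded as organoids or spheroids in Matrigel with EGF/noggin/Wnt3a/R-spondin medium. Single cells were seeded at 2500/well and allowed 48 h to form colonoids, then exposed for 48 h at 0.01, 0.1 or 1 µg/mL, with 5FdU at 1 µg/mL as positive control. Viability was read by CellTiter-Glo luminescence versus DMSO or medium control.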

[6] = tested on: Colorectal epithelial cell; test: Cytostatic activity against human Colorectal epithelial cells isolated from patient with fistulized sigmoiditis cultured as organoids at 1 ug/ml incubated for 48 hrs by CellTiter-Glo luminescence assay; assay type: functional, cell-based; settings: dose 1.0 µg/ml; method in brief: as §2
[7] = tested on: Colorectal epithelial cell; test: Cytostatic activity against human Colorectal epithelial cells isolated from patient with well-differentiated colonic adenocarcinoma cultured as organoids at 1 ug/ml incubated for 48 hrs by CellTiter-Glo luminescence assay; assay type: functional, cell-based; settings: dose 1.0 µg/ml; method in brief: as §2
[8] = tested on: Colorectal epithelial cell; test: Cytostatic activity against human Colorectal epithelial cells isolated from left colon of patient with sigmoido-vaginal fistula for diverticulitis cultured as organoids at 1 ug/ml incubated for 48 hrs by CellTiter-Glo luminescence assay; assay type: functional, cell-based; settings: dose 1.0 µg/ml; method in brief: as §2
[9] = tested on: Colorectal epithelial cell; test: Cytostatic activity against human Colorectal epithelial cells isolated from left colon of patient with recurrent diverticulitis cultured as organoids at 1 ug/ml incubated for 48 hrs by CellTiter-Glo luminescence assay; assay type: functional, cell-based; settings: dose 1.0 µg/ml; method in brief: as §2

## C=C(C)[C@]12C[C@@H](C)[C@@]34O[C@](/C=C/C=C/C(=O)CCCCCCCC)(O[C@@H]1[C@@H]3[C@@H]1O[C@]1(CO)[C@@H](O)[C@]1(O)C(=O)C(C)=C[C@H]14)O2
Caco-2 [1]
  Activity: inactive
SARS-CoV-2
  IC50: 50.2 µM
Caco-2 [2]
  inhibition at 1 µg/mL: ~25%
Zika virus
  IC50: > 50 µM

## C=C(C)[C@]12C[C@@H](C)[C@@]34O[C@](/C=C/C=C/[C@H](O)CCCCCCCC)(O[C@@H]1[C@@H]3[C@@H]1O[C@]1(CO)[C@@H](O)[C@]1(O)C(=O)C(C)=C[C@H]14)O2
Caco-2 [1]
  Activity: inactive
Caco-2 [2]
  inhibition at 1 µg/mL: ~25%

## C=C(C)[C@]12C[C@@H](C)[C@@]34O[C@](/C=C/[C@H](O)[C@@H](O)CCCCCCCCC)(O[C@@H]1[C@@H]3[C@@H]1O[C@]1(CO)[C@@H](O)[C@]1(O)C(=O)C(C)=C[C@H]14)O2
Caco-2 [1]
  Activity: inactive
Caco-2 [3]
  Activity: Active

## C=C(C)[C@]1(O)C[C@@H](C)[C@]2(O)[C@H]([C@H]1O)[C@@H]1O[C@]1(COC(=O)CCCCCCCCCC(C)/C=C/CCCCC)[C@@H](O)[C@]1(O)C(=O)C(C)=C[C@H]12 (stereo not given in full)
Caco-2 [1]
  Activity: inactive
SARS-CoV-2
  IC50: 34.2 µM
Zika virus
  IC50: > 50 µM
Caco-2 [3]
  Activity: inactive

## C=C(C)[C@]12C[C@@H](C)[C@@]34O[C@](/C=C/C=C\C(=O)CCCCCCCC)(O[C@@H]1[C@@H]3[C@@H]1O[C@]1(CO)[C@@H](O)[C@]1(O)C(=O)C(C)=C[C@H]14)O2
Caco-2 [1]
  Activity: inactive
Caco-2 [2]
  inhibition at 1 µg/mL: ~25%

## Cn1c2ccccc2c2c3c(c4c5ccccc5n(CCC#N)c4c21)CNC3=O
Caco-2 [4]
  Activity: Active

## O=c1[nH]c(=O)n([C@H]2C[C@H](O)[C@@H](CO)O2)cc1F
[5]
  Activity: inactive
[6]
  Activity: inactive
[7]
  Activity: inactive
[8]
  Activity: inactive
[9]
  Activity: inactive
